The results in this text go back to the array DNA melting data of Ke et al. (doi:10.1101/2024.01.08.574731).

Data set [1] in a line: folding enthalpy; higher = less favourable; fluorescence melt of hairpins on a sequencing array, two-state fit. As to conditions: sodium 0.088 M. Summed up: (§1)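 On a sequenced MiSeq flow cell, library hairpins with annealed Cy3 and quencher oligos were imaged for Cy3 fluorescence in 2.5 °C steps up to 60 °C, in 50 mM Na-HEPES pH 8.0, 25 mM NaCl. Normalisation used pre-quench Cy3 and control constructs. Bootstrapped two-state fits gave melting temperature and folding enthalpy, combined by inverse variance across four replicates and with fitted temperatures raised by 9.35 °C to match UV melts.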

The nature of data set [2]: melting temperature; fluorescence melt of hairpins on a sequencing array, two-state fit, raised by 9.35 °C to match UV melts. As to conditions: sodium 0.088 M. The method, boiled down:
as §1

As for GGAAGGACGAAAGTCTCC (((..(((....)))))), the folding enthalpy in data set [1] is -12.8 kcal/mol. Moreover, the Tm in data set [2] was determined as 33.1 °C.

Take GGAAGGCGAAAGCCCTCC (((.(((....))).))): in data set [1], the folding enthalpy was -16.8 kcal/mol. Moreover, the Tm in data set [2] stood at 48.7 °C.

In the case of GGAAGGGCGAAAGCCTCC (((..(((....)))))), the folding enthalpy in data set [1] was -11.2 kcal/mol. Further, the Tm in data set [2] amounted to 41.1 °C.

As for GGAAGTCGAAAGACATCC (((.(((....))).))), the folding enthalpy in data set [1] was -25.2 kcal/mol. Further, the Tm in data set [2] amounted to 48.2 °C.

For GGAAGTGCGAAAGCATCC (((..(((....)))))), the folding enthalpy in data set [1] is -10.6 kcal/mol. In addition, the Tm in data set [2] worked out at 31.3 °C.

Turning to GGAAGTGGAAACACTTCC (((((((....))))))), the folding enthalpy in data set [1] was -54 kcal/mol. In data set [2], the Tm was found to be 61 °C.

Take GGAAGTGGAAACACTTTC (.(((((....))))).): the folding enthalpy in data set [1] was -26.6 kcal/mol. Besides, the Tm in data set [2] was determined as 45.2 °C.

GGAATAACGAAAGTTTCC (((..(((....)))))): the folding enthalpy in data set [1] was -14.8 kcal/mol. For the same sequence, the Tm in data set [2] stood at 32.5 °C.

Consider GGAATACCGAAAGGTTCC (((..(((....)))))), for which the folding enthalpy in data set [1] is -16.1 kcal/mol. In data set [2], the Tm was 36.4 °C.

GGAATACGAAAGTAATCC (((.(((....))).))): the folding enthalpy in data set [1] was -28.8 kcal/mol. Moreover, in data set [2], the Tm was found to be 40.1 °C.

Take GGAATAGCGAAAGCTTCC (((..(((....)))))): the folding enthalpy in data set [1] is -20.2 kcal/mol. The Tm in data set [2] turned out to be 39.2 °C.

In the case of GGAATAGGAAACTATTCC (((((((....))))))), the folding enthalpy in data set [1] was -41.4 kcal/mol. Moreover, the Tm in data set [2] was 52.7 °C.

As for GGAATAGGAAACTATTTC (.(((((....))))).), the folding enthalpy in data set [1] is -29.1 kcal/mol. Also, in data set [2], the Tm is 30.6 °C.

With GGAATCACGAAAGTGTCC (((..(((....)))))), the folding enthalpy in data set [1] was -11.5 kcal/mol. Besides, the Tm in data set [2] turned out to be 30.5 °C.

As to GGAATCGAAAGATCTTCC ((((((....)))..))), the folding enthalpy in data set [1] was -20.9 kcal/mol. Further, the Tm in data set [2] was determined as 30.6 °C.

Turning to GGAATCGAAAGATGCTCC ((((((....)))..))), the folding enthalpy in data set [1] is -10.7 kcal/mol. Besides, the Tm in data set [2] amounted to 28.9 °C.

As for GGAATCGAAAGATGGTCC ((((((....)))..))), the folding enthalpy in data set [1] is -8.55 kcal/mol. Also, the Tm in data set [2] was found to be 25.8 °C.

For GGAATCGAAAGATGTTCC ((((((....)))..))), the folding enthalpy in data set [1] was -8.43 kcal/mol. Moreover, the Tm in data set [2] was 22.8 °C.

As for GGAATGACGAAAGTCTCC (((..(((....)))))), in data set [1], the folding enthalpy is -13.3 kcal/mol. The Tm in data set [2] turned out to be 28.8 °C.

With GGAATTGGAAACAGTTCC ((((.((....)).)))), the folding enthalpy in data set [1] was -27.3 kcal/mol. The Tm in data set [2] was found to be 42.9 °C.

Turning to GGACAACGAAAGTTCTCC (((.(((....))).))), the folding enthalpy in data set [1] was -22.8 kcal/mol. Moreover, in data set [2], the Tm worked out at 31.3 °C.

On to GGACAAGGAAACTTGTTC (.(((((....))))).), for which the folding enthalpy in data set [1] is -25.9 kcal/mol. Also, the Tm in data set [2] came to 43 °C.

Turning to GGACACGAAAGTGACTCC ((((((....)))..))), the folding enthalpy in data set [1] was -14.2 kcal/mol. In data set [2], the Tm stood at 40.6 °C.

As to GGACACGAAAGTGGTTCC ((((((....)))..))), the folding enthalpy in data set [1] is -14.3 kcal/mol. In data set [2], the Tm is 37.3 °C.

For the sequence GGACACGAAAGTGTATCC ((((((....)))..))), the folding enthalpy in data set [1] was -10.9 kcal/mol. The Tm in data set [2] was found to be 36.1 °C.

As for GGACACGAAAGTGTTCC ((((((....))).))), the folding enthalpy in data set [1] is -17.5 kcal/mol. Moreover, in data set [2], the Tm was 56 °C.

For GGACACGGAAACACGTCC ((((..(....)..)))), the folding enthalpy in data set [1] was -21.8 kcal/mol. Moreover, the Tm in data set [2] was found to be 36.4 °C.

Take GGACAGAAATGTCC (((((....))))): the folding enthalpy in data set [1] was -25.9 kcal/mol. For the same sequence, the Tm in data set [2] stood at 53.2 °C.

For the sequence GGACAGCCGAAAGGCTCC (((..(((....)))))), the folding enthalpy in data set [1] is -7.98 kcal/mol. Also, in data set [2], the Tm was 31.2 °C.

In the case of GGACAGGAAACTGTCC ((((((....)))))), in data set [1], the folding enthalpy was -43 kcal/mol. For the same sequence, in data set [2], the Tm is 62.8 °C.

Consider GGACAGGGAAACCCGTCC ((((.((....)).)))), for which, in data set [1], the folding enthalpy is -34.1 kcal/mol. Moreover, the Tm in data set [2] turned out to be 50.8 °C.

Regarding GGACAGGGAAACCTGTTC (.(((((....))))).), the folding enthalpy in data set [1] was -22.9 kcal/mol. Besides, the Tm in data set [2] came to 50 °C.

Consider GGACATACGAAAGTATCC (((..(((....)))))), for which the folding enthalpy in data set [1] was -10.9 kcal/mol. In addition, the Tm in data set [2] was 26.8 °C.

On to GGACATGCGAAAGCATCC (((..(((....)))))), for which the folding enthalpy in data set [1] was -10.8 kcal/mol. The Tm in data set [2] worked out at 28.6 °C.

Regarding GGACCACGAAAGTGCTCC (((.(((....))).))), in data set [1], the folding enthalpy was -25.9 kcal/mol. Moreover, the Tm in data set [2] is 41.5 °C.

Consider GGACCAGGAAACCAGTCC ((((..(....)..)))), for which, in data set [1], the folding enthalpy was -20.3 kcal/mol. Besides, the Tm in data set [2] turned out to be 33.9 °C.

GGACCAGGAAACCGGTCC (((((.(....).))))): in data set [1], the folding enthalpy was -35.3 kcal/mol. For the same sequence, the Tm in data set [2] was 54.6 °C.
